40 compounds from PubChem BioAssay can be followed below.

Values without a mark were called inactive.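 The calls were made as follows, unless noted: active = growth inhibition above 25% in both replicates, a cutoff set 3 SD above the mean; inconclusive = above 25% in only one replicate; inactive = the rest.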

The first test can be described thus: OD615 S. cerevisiae growth inhibition, permissive medium, pilot counter-assay, permissive growth control for S. cerevisiae lifespan shortening project (AID 705). The conditions noted are these: OD615, 24 h, at 10 µM, active compounds read high. A digest of the protocol:
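System: engineered DeaD yeast; Medium: permissive raffinose/galactose medium; Compound dosing: 10 µM single dose, 0.25% DMSO; Incubation: 4 h cell pre-growth, 24 h exposure at 30 °C; Technique: OD at 615 nm; Evaluation: growth inhibition from lowered OD615 after 24 h.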
On to `O=C(CSc1nc2c(cnn2-c2ccc(F)cc2)c(=O)[nH]1)N1CCCCCC1`, for which the growth inhibition was -3.72%.
With `CCNc1nnc(-c2ccccc2OC)s1`, the growth inhibition was -2.37%.
Still for that read-out and setting: in the case of `O=[n+]1c2c(n([O-])c3c1CCCC3)CCCCC2` it was -3.03%; in that of `O=C(O)C1C(c2ccccc2)C(C(=O)OCc2ccco2)C1c1ccccc1` (stereo not given), -15.4%.
The same measure, in the same setting: in the case of `CCOC(=O)Cc1nnc(NC(=O)C(CC)Sc2nc(C)cc(=O)[nH]2)s1` (stereo not given) it was 6.95%.
On the same count and under the same terms, in the case of `Cc1ccc(OCCSc2cc(C)nc(N)n2)cc1` it was -3.51%; in that of `O=C(NCCN1CCCC1)c1ccc(CS(=O)(=O)c2c(Cl)cccc2Cl)o1`, -6.75%; in that of `O=P(O)(CCc1ccccn1)CN1CCOCC1`, -17.5%.
With `CCOC(=O)CN1Cc2cccc(C(=O)O)c2C1=O`, the growth inhibition is -13.8%.
The same measure, in the same setting: in the case of `CC(C)=C(NC(=O)c1ccccc1)C(=O)NCCCC(=O)O` it was -7.54%; in that of `Cc1c(NS(=O)(=O)c2ccccc2)cc(Cl)c(O)c1C`, -9.11%; in that of `O=C(CN1C(=O)CSc2ncccc21)NCCN1CCOCC1`, 0.545%.
The same measure, in the same setting: in the case of `CC/C(=C\C(=O)c1ccncc1)Nc1ccc(O)cc1` it was -4.59%.
Consider `Cn1c(=O)c2cc(NCc3ccccc3)nnc2n(C)c1=O`, for which the growth inhibition is -12.8%.
Still for that read-out and setting: under `Cc1oc2cc(O)ccc2c(=O)c1Oc1ccccc1Br` stands -15.9%.
On the same count and under the same terms, in the case of `Cc1ccnc(NC2c3ccccc3C(=O)N2Cc2ccccc2Cl)c1` (stereo not given) it was 4.26%; in that of `CCN=C(Nc1ccc2c(c1)OCO2)SC1CC(=O)N(c2ccccc2F)C1=O` (stereo not given), -4.17%.
The same measure, in the same setting: in the case of `CC1(C(=O)NCc2cccnc2)CCC(=O)N1CCc1ccccc1` (stereo not given) it was 4.98%; in that of `Cc1nc2ccc(S(=O)(=O)NC(C(=O)N3CCC(C)CC3)C(C)C)cc2s1` (stereo not given), -13.4%.
As for `Fc1ccc(-c2nnc(-c3ccc(Cl)cc3Cl)o2)cc1`, the growth inhibition is -6.69%.
On the same count and under the same terms, under `COc1ccc(-c2[nH]c(-c3ccc(F)cc3)nc2SCC(=O)NCc2ccco2)cc1OC` stands -4.83%; under `NC(=O)c1ccc(N2CCCCC2)c(N2C(=O)C3C4C=CC(C4)C3C2=O)c1` (stereo not given), 0.39%; under `Cc1n[nH]c(C)c1S(=O)(=O)N(CC(=O)N1CCc2ccccc21)c1ccc(C(C)C)cc1`, -9.99%.
For `CC(C)Oc1ccc(/C(O)=C2/C(=O)C(=O)N(CCCN3CCOCC3)C2c2ccncc2)cc1` (stereo not given), the growth inhibition was -3.48%.
Still for that read-out and setting: in the case of `COc1ccc(C)cc1NC(=O)C1CCCN(S(=O)(=O)c2c(C)noc2/C=C/N(C)C)C1` (stereo not given) it was -4.98%; in that of `COc1ccc(NC(=O)c2c(-c3ccccc3)noc2C)c(OC)c1`, -16%; in that of `CC(Sc1nnc(Cn2c(=O)sc3ccccc32)n1C)c1ccccc1` (stereo not given), -3.63%.
Still for that read-out and setting: in the case of `Brc1ccc(-c2noc(CCc3ccccc3)n2)o1` it was -9.63%; in that of `CN1CCc2c(sc3c2C(=O)NC(c2ccc(-c4cccc(Cl)c4)o2)N3)C1` (stereo not given), 5%.
On the same count and under the same terms, in the case of `CC(OC(=O)c1cc[n+]([O-])cc1)C(=O)Nc1ccc(Cl)cn1` (stereo not given) it was 0.77%; in that of `CCOc1ccc(S(=O)(=O)Nc2ccccc2C(=O)NCC2CCCO2)cc1` (stereo not given), -13%.
With `Cc1cc(N2CCN(C3CCCCC3)CC2)nc2cccc(O)c12`, the growth inhibition is -7.5%.
Take `CCCN(CC1CC1)S(=O)(=O)c1ccc(S(N)(=O)=O)cc1`: the growth inhibition is -8.54%.
Same read-out and setting: in the case of `COc1ccccc1CNC(=O)c1cnc2sccn2c1=O` it was -5.31%.
As for `NC(=O)C1CCN(CCCNC2CC(=O)N(Cc3ccc(N4CCCC4=O)cc3)C2=O)CC1` (stereo not given), the growth inhibition was -14.8%.
Turning to `Cc1ccc(C2=[N+]([O-])C3(CCCCC/C3=N\O)N(O)C2(C)C)o1` (stereo not given), the growth inhibition was -1.35%.
Same read-out and setting: under `NC(=O)C1(N2CCCCC2)CCN(C(=O)c2ccccc2)CC1` stands -4.24%.
As to `CCOc1ccc(Cc2nnc(SCC(=O)c3ccc(OC)cc3)o2)cc1`, the growth inhibition was 1.71%.
Same read-out and setting: under `CC(C)CCNC(=O)CCS(=O)(=O)c1cccc2nonc12` stands -8.87%; under `CCn1c(=O)cc(OCC(=O)N2CCc3ccccc32)c2ccccc21`, -19%.

Another test can be described thus: Restrictive medium S. cerevisiae growth inhibition, OD615, pilot screen of yeast lifespan reduction project, restrictive growth control (AID 706;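 active = growth inhibition above a set limit, 3 SD over mean compound inhibition, in both replicates, cut at about 43% in these data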;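 also: modified DeaD lifespan yeast strain shifted to restrictive glucose medium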). The conditions noted are these: OD615, 48 h, at 10 µM, active compounds read high. The method in brief:
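Material: modified S. cerevisiae; buffer or medium: CSMM-D glucose medium; doses: one concentration, 10 µM final, 0.25% DMSO; incubation: 48 h compound exposure at 30 °C; detection: optical density at 615 nm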
Consider `O=C(CSc1nc2c(cnn2-c2ccc(F)cc2)c(=O)[nH]1)N1CCCCCC1`, for which the growth inhibition was -9.65%.
Consider `CCNc1nnc(-c2ccccc2OC)s1`, for which the growth inhibition was 3.71%.
Same read-out and setting: in the case of `O=[n+]1c2c(n([O-])c3c1CCCC3)CCCCC2` it was -9.11%; in that of `O=C(O)C1C(c2ccccc2)C(C(=O)OCc2ccco2)C1c1ccccc1` (stereo not given), -14.6%.
On to `CCOC(=O)Cc1nnc(NC(=O)C(CC)Sc2nc(C)cc(=O)[nH]2)s1` (stereo not given), for which the growth inhibition is 22.4%.
In the case of `Cc1ccc(OCCSc2cc(C)nc(N)n2)cc1`, the growth inhibition was -3.22%.
In the case of `O=C(NCCN1CCCC1)c1ccc(CS(=O)(=O)c2c(Cl)cccc2Cl)o1`, the growth inhibition was -20.8%.
On to `O=P(O)(CCc1ccccn1)CN1CCOCC1`, for which the growth inhibition was -15.6%.
Still for that read-out and setting: in the case of `CCOC(=O)CN1Cc2cccc(C(=O)O)c2C1=O` it was -18.1%.
With `CC(C)=C(NC(=O)c1ccccc1)C(=O)NCCCC(=O)O`, the growth inhibition is -18.8%.
Same read-out and setting: in the case of `Cc1c(NS(=O)(=O)c2ccccc2)cc(Cl)c(O)c1C` it was -4.86%; in that of `O=C(CN1C(=O)CSc2ncccc21)NCCN1CCOCC1`, -1.25%.
Still for that read-out and setting: in the case of `CC/C(=C\C(=O)c1ccncc1)Nc1ccc(O)cc1` it was 8.96%; in that of `Cn1c(=O)c2cc(NCc3ccccc3)nnc2n(C)c1=O`, -9.73%.
Still for that read-out and setting: in the case of `Cc1oc2cc(O)ccc2c(=O)c1Oc1ccccc1Br` it was -12.2%.
Consider `Cc1ccnc(NC2c3ccccc3C(=O)N2Cc2ccccc2Cl)c1` (stereo not given), for which the growth inhibition was 2.1%.
Still for that read-out and setting: in the case of `CCN=C(Nc1ccc2c(c1)OCO2)SC1CC(=O)N(c2ccccc2F)C1=O` (stereo not given) it was -8.21%; in that of `CC1(C(=O)NCc2cccnc2)CCC(=O)N1CCc1ccccc1` (stereo not given), 3.93%.
Still for that read-out and setting: in the case of `Cc1nc2ccc(S(=O)(=O)NC(C(=O)N3CCC(C)CC3)C(C)C)cc2s1` (stereo not given) it was -2.64%; in that of `Fc1ccc(-c2nnc(-c3ccc(Cl)cc3Cl)o2)cc1`, -11.2%; in that of `COc1ccc(-c2[nH]c(-c3ccc(F)cc3)nc2SCC(=O)NCc2ccco2)cc1OC`, 12.4%.
The same measure, in the same setting: in the case of `NC(=O)c1ccc(N2CCCCC2)c(N2C(=O)C3C4C=CC(C4)C3C2=O)c1` (stereo not given) it was -4.49%; in that of `Cc1n[nH]c(C)c1S(=O)(=O)N(CC(=O)N1CCc2ccccc21)c1ccc(C(C)C)cc1`, 9.17%.
In the case of `CC(C)Oc1ccc(/C(O)=C2/C(=O)C(=O)N(CCCN3CCOCC3)C2c2ccncc2)cc1` (stereo not given), the growth inhibition was -4.07%.
Consider `COc1ccc(C)cc1NC(=O)C1CCCN(S(=O)(=O)c2c(C)noc2/C=C/N(C)C)C1` (stereo not given), for which the growth inhibition was 3.38%.
With `COc1ccc(NC(=O)c2c(-c3ccccc3)noc2C)c(OC)c1`, the growth inhibition is -30.3%.
Take `CC(Sc1nnc(Cn2c(=O)sc3ccccc32)n1C)c1ccccc1` (stereo not given): the growth inhibition was 15.1%.
As to `Brc1ccc(-c2noc(CCc3ccccc3)n2)o1`, the growth inhibition is 2.66%.
For the compound `CN1CCc2c(sc3c2C(=O)NC(c2ccc(-c4cccc(Cl)c4)o2)N3)C1` (stereo not given), the growth inhibition is 3.19%.
On to `CC(OC(=O)c1cc[n+]([O-])cc1)C(=O)Nc1ccc(Cl)cn1` (stereo not given), for which the growth inhibition is 0.53%.
Same read-out and setting: in the case of `CCOc1ccc(S(=O)(=O)Nc2ccccc2C(=O)NCC2CCCO2)cc1` (stereo not given) it was -16.7%; in that of `Cc1cc(N2CCN(C3CCCCC3)CC2)nc2cccc(O)c12`, -31.3%; in that of `CCCN(CC1CC1)S(=O)(=O)c1ccc(S(N)(=O)=O)cc1`, 0.87%.
Consider `COc1ccccc1CNC(=O)c1cnc2sccn2c1=O`, for which the growth inhibition is -12.4%.
Regarding `NC(=O)C1CCN(CCCNC2CC(=O)N(Cc3ccc(N4CCCC4=O)cc3)C2=O)CC1` (stereo not given), the growth inhibition is -4.07%.
With `Cc1ccc(C2=[N+]([O-])C3(CCCCC/C3=N\O)N(O)C2(C)C)o1` (stereo not given), the growth inhibition was -2.15%.
Still for that read-out and setting: in the case of `NC(=O)C1(N2CCCCC2)CCN(C(=O)c2ccccc2)CC1` it was -19.4%; in that of `CCOc1ccc(Cc2nnc(SCC(=O)c3ccc(OC)cc3)o2)cc1`, 25.5%; in that of `CC(C)CCNC(=O)CCS(=O)(=O)c1cccc2nonc12`, -22.1%.
With `CCn1c(=O)cc(OCC(=O)N2CCc3ccccc32)c2ccccc21`, the growth inhibition is -15.4%.
